In PMC9352169 (ACS Omega, 2022):
“And” between values parts separate entries of the source, which are not always exact repeats. Equal entries are not always repeated.

Columns and labels:
[1] = system: human breast adenocarcinoma, MCF-7 cell line; assay: MTT cytotoxicity assay, MCF-7; format: cell-based; details: for SI (IC50 of Vero cell line/IC50 of MCF-7 cell line): Vero vs MCF-7; for IC50: read-out: IC50 breast cancer MCF-7, MTT, 24 h incubation, n = 3
Procedure, shortened: (§1)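 MTT viability assay. Vero cells were grown in MEM and MCF-7 cells in DMEM, both with 10% FBS and penicillin/streptomycin, at 37 °C and 5% CO2. Cells were exposed 24 h to test complex at 2, 4, 8, 16, 32 and 64 (DMSO stock). Viability was expressed relative to untreated control and IC50 computed. Values are mean ± SD of three independent experiments. SI = IC50 Vero / IC50 MCF-7.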

[2] = system: EtBr + CT-DNA adduct; assay: Fluorescence EtBr exchange titration on CT-DNA; format: binding, calf; details: for n (number of binding sites) / KF × 10^–4 (Scatchard binding constant) / Kapp × 10^–6 (apparent binding constant) / Ksv × 10^–4 (Stern–Volmer quenching constant) / kq × 10^–12 (bimolecular quenching rate constant): EtBr exchange; for n (number of binding sites): Scatchard; for KF × 10^–4 (Scatchard binding constant) / Kapp × 10^–6 (apparent binding constant) / Ksv × 10^–4 (Stern–Volmer quenching constant) / kq × 10^–12 (bimolecular quenching rate constant) / Decrease in initial EtBr+CT-DNA fluorescence: pH 7.2; for Decrease in initial EtBr+CT-DNA fluorescence: λem = 596 nm, λex = 510 nm
Procedure, shortened: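 Competitive EtBr displacement used EtBr 20.0 μM and CT-DNA 20.0 μM with test complex added at 0–150 μM, in 5 mM Tris/50 mM NaCl, pH 7.2. Samples were equilibrated about 14 h at 37 °C. Emission was 596 nm (excitation 510 nm), with inner-filter check. Data were analysed as Stern–Volmer Io/I vs [Q] and Scatchard log[(Io–I)/I] vs log[Q].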

[3] = system: supercoiled pcDNA; assay: Photoinduced pcDNA cleavage; format: biochemical; details: 250 μM complex + 0.1 μM pcDNA
[4] = system: zebrafish embryos; assay: Zebrafish embryo acute toxicology; format: in vivo, Danio rerio; details: for drop of survival rate when the concentration increased from 15 to 90 μM / morphological changes in zebrafish embryos / LC50: 96 hpf; for morphological changes in zebrafish embryos: even at 90 M (printed); for LC50: zebrafish embryos
[5] = Substitution kinetics of chlorides by thiourea; format: physicochemical; details: Nu = Tu, 35 °C; for k2^1st × 10^1: first step; for k2^1st × 10^1 / k2^2nd × 10^2: pH 7.2; for k–1^2nd × 10^5: second step back reaction; for k2^2nd × 10^2: second step
Procedure, shortened: (§2)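 Chloride substitution was followed by UV-vis under pseudo-first-order conditions: complex 50 μM with the nucleophile in ≥20-fold excess, in 5 mM Tris–HCl/50 mM NaCl, pH 7.2. Complex stocks were 5 mM in 5% DMF. Runs spanned 25–55 °C at 10 °C intervals, and the Tu trace was taken at 524 nm. Rate constants came from kobs vs [nucleophile] plots, with activation parameters from temperature dependence.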

[6] = system: guanosine-5′-monophosphate, 5′-GMP; assay: Substitution kinetics of chlorides by guanosine-5′-monophosphate; format: physicochemical; details: Nu = 5′-GMP, 35 °C; for k2^1st × 10^1: first step; for k2^1st × 10^1 / k2^2nd × 10^2: pH 7.2; for k–1^2nd × 10^5: second step back reaction; for k2^2nd × 10^2: second step
Procedure, shortened: as §2

[7] = molecular target: BSA (Bos taurus, UniProt P02769); assay: BSA fluorescence quenching titration; format: binding, bovine; details: for Ksv × 10^–5: BSA 1.08 μM; for Ksv × 10^–5 / Decrease in initial BSA fluorescence: λem = 348 nm; for kq × 10^–13: BSA quenching; for KF × 10^–5 / n (number of binding sites): BSA, Scatchard; for Decrease in initial BSA fluorescence: pH 7.2
BSA, sequence (P02769 25-607): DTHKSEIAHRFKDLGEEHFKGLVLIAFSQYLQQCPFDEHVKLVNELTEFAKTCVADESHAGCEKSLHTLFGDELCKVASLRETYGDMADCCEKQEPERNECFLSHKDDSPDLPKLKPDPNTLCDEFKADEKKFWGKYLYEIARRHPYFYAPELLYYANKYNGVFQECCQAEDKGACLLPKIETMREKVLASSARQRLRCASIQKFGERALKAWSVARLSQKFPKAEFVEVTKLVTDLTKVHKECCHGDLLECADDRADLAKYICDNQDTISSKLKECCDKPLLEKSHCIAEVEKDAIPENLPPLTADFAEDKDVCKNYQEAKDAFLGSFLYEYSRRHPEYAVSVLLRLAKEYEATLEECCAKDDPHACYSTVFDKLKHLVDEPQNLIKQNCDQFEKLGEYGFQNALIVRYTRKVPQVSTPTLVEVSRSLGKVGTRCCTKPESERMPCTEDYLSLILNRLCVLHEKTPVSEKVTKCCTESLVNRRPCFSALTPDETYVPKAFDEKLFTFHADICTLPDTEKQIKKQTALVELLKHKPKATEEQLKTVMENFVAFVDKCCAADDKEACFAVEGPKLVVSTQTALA
Procedure, shortened: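 Complex stocks were 5 mM in DMSO, diluted in buffer, and samples were incubated about 14 h at 37 °C before reading. Emission was read at 348 nm and checked for inner-filter effects by UV-vis. Data were fitted by Stern–Volmer and Scatchard analysis.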

[8] = Substitution kinetics of chlorides by L-methionine; format: physicochemical; details: Nu = L-Met, 35 °C, pH 7.2; for k2^1st × 10^1: first step; for k1^2nd × 10^4: second step (ring closure)
Procedure, shortened: as §2

[9] = system: normal Vero cell line; assay: MTT cytotoxicity assay, Vero; format: cell-based; details: read-out: IC50 normal Vero, 24 h incubation, n = 3
Procedure, shortened: as §1

[10] = system: CT-DNA; assay: CT-DNA UV-vis absorption titration; format: binding, calf; details: Van't Hoff equation ΔG = −RT lnKb
Procedure, shortened: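 UV-vis titration of test complex (14 μM) with CT-DNA (0–90 μM) in 5 mM Tris–HCl/50 mM NaCl, pH 7.2. Complex came from a 5 mM DMSO stock diluted in buffer, and samples were equilibrated about 14 h at 37 °C. The binding constant came from absorbance changes, and ΔG from it.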

[11] = system: zebrafish embryos; details: cited from earlier work

Compound | SI (IC50 of Vero cell line/IC50 of MCF-7 cell line) [1] | IC50 [1] [µM] | n (number of binding sites) [2] | KF × 10^–4 (Scatchard binding constant) [2] [M^–1] | Kapp × 10^–6 (apparent binding constant) [2] [M^–1] | Ksv × 10^–4 (Stern–Volmer quenching constant) [2] [M^–1] | kq × 10^–12 (bimolecular quenching rate constant) [2] [M^–1 s^–1] | Decrease in initial EtBr+CT-DNA fluorescence [2] | % of NC (pcDNA cleavage) [3] [%] | morphological changes in zebrafish embryos [4] | LC50 [4] [µM] | k2^1st × 10^1 [5] [M^–1 s^–1] | k–1^2nd × 10^5 [5] [s^–1] | k2^2nd × 10^2 [5] [M^–1 s^–1] | k2^1st × 10^1 [6] [M^–1 s^–1] | k–1^2nd × 10^5 [6] [s^–1] | k2^2nd × 10^2 [6] [M^–1 s^–1] | experimental ΔG of binding with BSA [7] [kJ mol^–1] | Ksv × 10^–5 [7] [M^–1] | kq × 10^–13 [7] [M^–1 s^–1] | other results
[Cl-].[Cl-].[Pt+2].[Ru+2].c1ccc(-c2nc3cc4ccccc4cc3nc2-c2ccccn2)nc1.c1cnc2c(c1)ccc1cccnc12.c1cnc2c(c1)ccc1cccnc12 [C3, [(1,10-phenanthroline)2Ru(II)(μ-2,3-bis(2-pyridyl)benzo[g]quinoxaline)Pt(II)dichloride]^2+] | 5.55 and 5.23 | 3.1 ± 0.8 | 1.00 ± 0.07 | 3.96 ± 0.17 | 8.00 ± 0.23 | 3.92 ± 0.19 | 1.70 ± 0.31 | ≤ 37% | 17 | did not induce any significant morphological changes | 149 | 7.57 ± 0.29 | 10.99 ± 0.13 | 14.53 ± 0.22 | 1.39 ± 0.15 | 2.22 ± 0.04 | 2.20 ± 0.10 | −31.97 | 2.65 ± 0.22 | 2.65 ± 0.33 | % of survival rate ([4]; 15 μM, 96 h): 86.7%; embryos abnormal, difficulty growing into juvenile zebrafish ([4]; 45 μM or higher concentration): about 25%; % of survival rate ([4]; 90 μM, 96 h): 56.7%; drop of survival rate when the concentration increased from 15 to 90 μM [4]: 30%; KF × 10^–5 [7]: 6.64 ± 0.17 M^–1; n (number of binding sites) [7]: 1.01 ± 0.07; Decrease in initial BSA fluorescence [7]: ≤ 10%; k2^1st × 10^1 [8]: 3.10 ± 0.26 M^–1 s^–1; k1^2nd × 10^4 [8]: 2.08 ± 0.33 ^a s^–1; IC50 [9]: 16.2 ± 1.7 µM; ΔG of binding with CT-DNA [10]: −36 ± 3 kJ mol^–1
[Cl-].[Cl-].[Pt+2].[Ru+2].c1ccc(-c2nc3ccccc3nc2-c2ccccn2)nc1.c1cnc2c(c1)ccc1cccnc12.c1cnc2c(c1)ccc1cccnc12 [C2, [(1,10-phenanthroline)2Ru(II)(μ-2,3-bis(2-pyridyl)quinoxaline)Pt(II)dichloride]^2+] | 4.38 | 4 ± 1.1 | 0.99 ± 0.05 | 1.98 ± 0.11 | 6.25 ± 0.17 | 2.83 ± 0.13 | 1.23 ± 0.24 | ≤ 23% | ~18 | did not induce any significant morphological changes | 96.3 ± 1.4 | 4.26 ± 0.21 | 4.35 ± 0.09 | 8.65 ± 0.15 | 0.96 ± 0.13 | 0.84 ± 0.04 | 1.48 ± 0.08 | −31.55 | 2.26 ± 0.15 | 2.26 ± 0.24 | KF × 10^–5 [7]: 1.16 ± 0.10 M^–1; n (number of binding sites) [7]: 1.00 ± 0.05; Decrease in initial BSA fluorescence [7]: ≤ 17%; k2^1st × 10^1 [8]: 1.75 ± 0.18 M^–1 s^–1; k1^2nd × 10^4 [8]: 1.02 ± 0.15 ^a s^–1; IC50 [9]: 17.5 ± 1.9 µM; ΔG of binding with CT-DNA [10]: −35 ± 2 kJ mol^–1
cis-[Pt(NH3)2Cl2] [cisplatin, reference compound] | 4.02 | – | – | – | – | – | – | – | – | did not induce any significant morphological changes | 181 | – | – | – | – | – | – | – | – | – | % of survival rate ([4]; 15 μM, 96 h): over 90%; % of hatching rate ([4]; 90 μM, 96 h): about 6.7%; % of survival rate ([4]; 90 μM, 96 h): 60%; lethality in zebrafish ([11]; 400 μM): lethal outcome; toxicity in developing zebrafish embryos ([11]; under 15 μM, delayed hatching up to 120 hpf): nontoxic
[Cl-].[Cl-].[Pt+2].[Ru+2].c1ccc(-c2nccnc2-c2ccccn2)nc1.c1cnc2c(c1)ccc1cccnc12.c1cnc2c(c1)ccc1cccnc12 [C1, [(1,10-phenanthroline)2Ru(II)(μ-2,3-bis(2-pyridyl)pyrazine)Pt(II)dichloride]^2+] | 2.12 | 9.1 ± 1.5 | 0.99 ± 0.04 | 1.00 ± 0.05 | 3.33 ± 0.11 | 1.59 ± 0.07 | 0.69 ± 0.19 | up to 19% | ~24 | did not induce any significant morphological changes | 65.2 ± 1 | 1.45 ± 0.15 | 1.04 ± 0.04 | 2.73 ± 0.10 | 0.34 ± 0.09 | 0.20 ± 0.02 | 0.75 ± 0.04 | −31.02 | 1.84 ± 0.08 | 1.84 ± 0.16 | drop of survival rate when the concentration increased from 15 to 90 μM [4]: 50%; KF × 10^–5 [7]: 0.47 ± 0.06 M^–1; n (number of binding sites) [7]: 0.84 ± 0.03; Decrease in initial BSA fluorescence [7]: up to 20%; k2^1st × 10^1 [8]: 0.75 ± 0.11 M^–1 s^–1; k1^2nd × 10^4 [8]: 0.37 ± 0.08 ^a s^–1; IC50 [9]: 19.3 ± 2.1 µM; ΔG of binding with CT-DNA [10]: −30 ± 3 kJ mol^–1
